Test [1] has as its target T1, Proteasome subunit beta type-9 (Homo sapiens, UniProt P28065).
T1 sequence (P28065 whole entry): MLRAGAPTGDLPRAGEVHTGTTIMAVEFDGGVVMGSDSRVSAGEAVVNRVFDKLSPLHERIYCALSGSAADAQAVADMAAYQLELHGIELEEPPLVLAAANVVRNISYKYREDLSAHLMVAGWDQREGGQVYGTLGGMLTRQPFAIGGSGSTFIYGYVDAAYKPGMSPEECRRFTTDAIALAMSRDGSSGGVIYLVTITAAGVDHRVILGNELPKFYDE
Nature of the test: Inhibition of human 20S proteasome LMP2 using Ac-PAL-AMC as fluorogenic substrate measured every minute for 1 hr by fluorescence assay. Summed up:
(§1)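 Preincubated 1 h with inhibitor at 3-10,000 nM (8 concentrations). Substrates at 100 μM: Ac-PAL-AMC (LMP2), Ac-nLPnLD-AMC (Y), Ac-ANW-AMC (LMP7). Ac-WLA-AMC (X) at 20 μM. AMC fluorescence (360/460 nm) read each minute for 1 h; 3 replicates.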

Test [2] has as its target T2, Proteasome subunit beta type-8 (Homo sapiens, UniProt P28062).
T2 sequence (P28062 whole entry): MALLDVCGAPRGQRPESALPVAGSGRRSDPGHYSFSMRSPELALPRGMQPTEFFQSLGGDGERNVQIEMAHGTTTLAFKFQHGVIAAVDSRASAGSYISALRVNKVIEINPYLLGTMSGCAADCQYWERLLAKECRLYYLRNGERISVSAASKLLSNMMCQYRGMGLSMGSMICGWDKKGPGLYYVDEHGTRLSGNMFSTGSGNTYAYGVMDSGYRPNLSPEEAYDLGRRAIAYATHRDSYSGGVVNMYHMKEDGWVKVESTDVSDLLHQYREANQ
Nature of the test: Inhibition of human 20S proteasome LMP7 using Ac-ANW-AMC as fluorogenic substrate measured every minute for 1 hr by fluorescence assay. Summed up: (§2)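 Purified human 20S constitutive or immunoproteasome, 50 ng in 20 mM Tris-HCl, 0.5 mM EDTA, 0.035% SDS, pH 8.0. Preincubated 1 h with inhibitor at 3-10,000 nM (8 concentrations). Substrates at 100 μM: Ac-PAL-AMC (LMP2), Ac-nLPnLD-AMC (Y), Ac-ANW-AMC (LMP7). Ac-WLA-AMC (X) at 20 μM. AMC fluorescence (360/460 nm) read each minute for 1 h; 3 replicates.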

Test [3] can be described thus: Inhibition of human 20S proteasome X using Ac-WLA-AMC as fluorogenic substrate measured every minute for 1 hr by fluorescence assay. An outline of the steps: as §2
In test [4] the target is T1, Proteasome subunit beta type-9. Nature of the test: Inhibition of human 20S proteasome LMP2 activity in human RPMI-8226 cells using Ac-PAL-AMC as fluorogenic substrate incubated for 72 hrs by fluorescence assay. The test is classed as cell-based.
For test [5] the target is unchanged. Nature of the test: Inhibition of human 20S proteasome LMP2 activity in human RPMI-8226 cells overexpressing ABCB1 using Ac-PAL-AMC as fluorogenic substrate incubated for 72 hrs by fluorescence assay. The test is classed as cell-based.
Test [6] can be described thus: Inhibition of human 20S proteasome Y using Ac-nLPnLD-AMC as fluorogenic substrate measured every minute for 1 hr by fluorescence assay. Summed up:
as §1

The species entered for a further test is Homo sapiens. Nature of the test: Selectivity index, ratio of IC50 for inhibition of human 20S proteasome LMP2 activity in human RPMI-8226 cells overexpressing ABCB1 to IC50 for inhibition of human 20S proteasome LMP2 activity in human RPMI-8226 cells. The test is classed as cell-based. An outline of the steps: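 Carfilzomib-resistant RPMI 8226/ABCB1 line, kept drug-free for two weeks, alongside parental RPMI 8226. Cells exposed to varying inhibitor concentrations for 72 h, n=3 per concentration. Lysates (5 μg protein, pH 8.0 Tris/EDTA/0.035% SDS buffer) read with 100 μM Ac-PAL-AMC at ex 360/em 460 nm every minute for 1 h. IC50 from curve fitting, mean ± SD.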

This is an account of results in ChEMBL document CHEMBL4828720, “Macrocyclic Immunoproteasome Inhibitors as a Potential Therapy for Alzheimer's Disease” (J Med Chem, 2021).

By IC50 is commonly meant the concentration that inhibits the measured activity by half. Low readings indicate higher potency, high ones lower potency. Take `C[C@]1(C(=O)[C@H](Cc2ccccc2)NC(=O)[C@@H]2COCCCCCC(=O)N3CCC[C@H]3C(=O)N2)CO1`: the IC50 in test [1] is 251 nM; in test [2] it was > 10000 nM; in test [3] it was > 10000 nM.
In the case of `CC(C)C[C@H](NC(=O)[C@@H]1COCCCCCC(=O)NCC(=O)N2CCC[C@H]2C(=O)N1)C(=O)[C@@]1(C)CO1`, the IC50 is 69.4 nM in test [1]; > 10000 nM in test [2]; > 10000 nM in test [3]; > 10000 nM in test [4]; > 10000 nM in test [5].
Consider `CC(C)C[C@H](NC(=O)[C@H](Cc1ccccc1)NC(=O)[C@@H]1CCCN1C(=O)CNC(=O)c1cnccn1)C(=O)[C@@]1(C)CO1`, for which the half-inhibitory concentration (IC50) in test [3] was > 10000 nM.
For the compound `C[C@]1(C(=O)[C@H](CC2CCCCC2)NC(=O)[C@@H]2Cc3ccc(cc3)OCCCCCCCC(=O)N3CCC[C@H]3C(=O)N2)CO1`, the IC50 in test [1] was 168 nM; in test [2] it was 2690 nM; in test [3] it was 5000 nM.
On the same counts, the results for `CC(C)C[C@H](NC(=O)[C@@H]1COCCCCCCC(=O)N2CCC[C@H]2C(=O)N1)C(=O)[C@@]1(C)CO1` are 563 nM, > 10000 nM and 4640 nM.
On to `CC(C)C[C@H](NC(=O)[C@@H]1COCCCCCC(=O)N2CCC[C@H]2C(=O)N1)C(=O)[C@@]1(C)CO1`, for which the half-inhibitory concentration (IC50) was 413 nM in test [1]; 1500 nM in test [6]; > 10000 nM in test [2]; 1080 nM in test [3]; 35.8 nM in test [4]; 147 nM in test [5]. In the test filed under Homo sapiens, the Ratio IC50 came to 4.1.
As to `CC(C)C[C@H](NC(=O)[C@@H]1COCCCCCC(=O)N2CCC[C@@]2(C)C(=O)N1)C(=O)[C@@]1(C)CO1`, the IC50 was 4580 nM in test [1], > 10000 nM in test [2] and > 10000 nM in test [3].
On to `CC(C)C[C@H](NC(=O)[C@@H]1COCCCCCC(=O)N2C[C@H](F)C[C@H]2C(=O)N1)C(=O)[C@@]1(C)CO1`, for which the IC50 is 2130 nM in test [1], > 10000 nM in test [6], > 10000 nM in test [2] and > 10000 nM in test [3].
For the compound `CC(C)C[C@H](NC(=O)[C@@H]1COCCCCCCCC(=O)N2CCC[C@H]2C(=O)N1)C(=O)[C@@]1(C)CO1`, the 50% inhibitory concentration (IC50) is 158 nM in test [1], > 10000 nM in test [2] and > 10000 nM in test [3].
As for `CC(C)C[C@H](NC(=O)[C@@H]1COCCCCCC(=O)N2CC(F)(F)C[C@H]2C(=O)N1)C(=O)[C@@]1(C)CO1`, the half-maximal inhibitory concentration (IC50) was 238 nM in test [1], > 10000 nM in test [2] and > 10000 nM in test [3].
Regarding `CC(C)C[C@H](NC(=O)[C@@H]1COCCCCCC(=O)N2CC[C@H]2C(=O)N1)C(=O)[C@@]1(C)CO1`, the half-inhibitory concentration (IC50) in test [1] is 261 nM; in test [2], > 10000 nM; in test [3] it was > 10000 nM.
For the compound `CC(C)C[C@H](NC(=O)[C@@H]1COCCCCCCC(=O)NCC(=O)N2CCC[C@H]2C(=O)N1)C(=O)[C@@]1(C)CO1`, the IC50 in test [1] is 65.6 nM; in test [2], > 10000 nM; in test [3], > 10000 nM; in test [4], > 10000 nM; in test [5], > 10000 nM.
With `C[C@]1(C(=O)[C@H](CC2CCCCC2)NC(=O)[C@@H]2COCCCCCC(=O)N3CCC[C@H]3C(=O)N2)CO1`, the IC50 in test [1] was 523 nM; in test [2], 5770 nM; in test [3], > 10000 nM.
Take `CC(C)C[C@H](NC(=O)[C@@H]1Cc2ccc(cc2)OCCCCCCCCC(=O)N2CCC[C@H]2C(=O)N1)C(=O)[C@@]1(C)CO1`: the IC50 in test [1] was determined as 414 nM; in test [6], 414 nM; in test [2], 342 nM; in test [3], 5000 nM.
For `CC(=O)NCC(=O)N1CCC[C@H]1C(=O)N[C@@H](Cc1ccccc1)C(=O)N[C@@H](CC(C)C)C(=O)[C@@]1(C)CO1`, the IC50 in test [3] was > 10000 nM.
On to `CC(C)C[C@H](NC(=O)[C@@H]1Cc2ccc(cc2)OCCCCCCCC(=O)N2CCC[C@H]2C(=O)N1)C(=O)[C@@]1(C)CO1`, for which the half-maximal inhibitory concentration (IC50) in test [1] worked out at 129 nM; in test [6] it was 715 nM; in test [2], 1520 nM; in test [3], 4770 nM; in test [4], 33.9 nM; in test [5] it was 161 nM. Besides, the Ratio IC50 in the test filed under Homo sapiens amounted to 4.7.
Take `CC(C)C[C@H](NC(=O)[C@@H]1COCCCCCC(=O)N2CCCC[C@H]2C(=O)N1)C(=O)[C@@]1(C)CO1`: the IC50 in test [1] is 1240 nM; in test [2], > 10000 nM; in test [3] it was > 10000 nM.
Take `CC(C)C[C@H](NC(=O)[C@@H]1Cc2ccc(cc2)OCCCCCCC(=O)N2CCC[C@H]2C(=O)N1)C(=O)[C@@]1(C)CO1`: the values for the IC50 in test [1], in test [2] and in test [3] were 423 nM, > 10000 nM and > 10000 nM, respectively.
